Measured values as given in PubChem BioAssay.
Inconclusive results are not listed.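 How the source made its calls, unless noted: active means viability at or below 27.92% in each of two runs, the all-compound median minus 4 SD; inconclusive means no clear call, values can overlap the other calls; inactive means the rest.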

Experiments:
[1] = OD615 S. cerevisiae growth inhibition, permissive medium, pilot counter-assay, permissive growth control for S. cerevisiae lifespan shortening project (AID 705;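 active means growth inhibition above 25% in both replicates, a cutoff set 3 SD above the mean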); conditions: OD615, 24 h, at 10 µM, hits give high values
Method in brief: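 assay system = Saccharomyces cerevisiae strain carrying genetically modified DeaD replicative-lifespan system | medium = SC raffinose/galactose permissive medium | dosing = 10 µM single dose, 0.25% DMSO | schedule = 24 h compound exposure at 30 °C after 4 h pre-growth | measured by = OD at 615 nm | read-out basis = growth inhibition from lowered OD615 after 24 h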

[2] = Restrictive medium S. cerevisiae growth inhibition, OD615, pilot screen of yeast lifespan reduction project, restrictive growth control (AID 706;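 active means growth inhibition above a set limit, 3 SD over mean compound inhibition, in both replicates, cut at about 43% in these data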;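 further: modified DeaD lifespan yeast strain shifted to restrictive glucose medium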); conditions: OD615, 48 h, at 10 µM, hits give high values
Method in brief: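 Buffer or medium: CSMM-D glucose medium. Material: genetically modified Saccharomyces cerevisiae, DeaD replicative lifespan assay strain. Times: 48 h compound exposure at 30 °C. Measured by: optical density at 615 nm.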

[3] = viability gain of MRP-1-high H69AR cells under doxorubicin, pilot screen, MRP-1 activator project, CellTiter-Glo, duplicate (AID 807;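 active means viability increase at or above a cutoff of the median across tested compounds plus 3 SD, cut at about 8.5% in these data, passing the limit was not always enough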;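 further: compound pretreatment 18-22 h then 72 h combined with doxorubicin; 0% = doxorubicin alone and 100% = vehicle without doxorubicin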); conditions: H69AR viability with doxorubicin, CellTiter-Glo luminescence; at 10 µM; hits give high values
[4] = growth suppression of beta-catenin knockout HCT116, pilot screen, human colon tumor cells (AID 823;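 active means cell viability at or below a set limit in both duplicate runs, the limit being the all-compound median minus 4 SD, cut at about 23% in these data, passing the limit was not always enough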;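 further: 0% = wells killed by 20 µM Hyamine and 100% = untreated DMSO cell wells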); conditions: CellTiter-Glo, 60 h, at 10 µM, hits give low values
[5] = growth suppression of PTEN-deleted HCT116, pilot screen, cell-based, HCT116 clonal line, CellTiter-Glo (AID 824); conditions: 60 h, at 10 µM, hits give low values;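 further: 0% = 20 µM Hyamine control and 100% = vehicle cell control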
[6] = inhibitors of the yeast RAM network, pilot screen, dse1pr::URA3 reporter, 5-FOA selection (AID 869;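 active means inhibition over a set limit, the all-compound mean plus 3 SD, in both replicate runs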;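 further: 0% = DMSO wells with no growth and 100% = 10 µM 1-NA-PP1 with full growth; RAM network block rescues cells from 5-FOA so hits raise OD615 growth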); conditions: S. cerevisiae dse1pr::URA3 5-FOA growth, OD615, 2 d, at 10 µM, hits give high values
[7] = RAM signaling pathway blockade in yeast – S. cerevisiae, Pdr1DBD-CYC8 efflux-inhibited sensitized strain, primary screen (AID 1298;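 active means RAM network inhibition above 8.4% in each of two replicates, 3 SD over the compound average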;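 further: 0% = DMSO untreated cells without growth and 100% = 10 µM 1-NA-PP1 full growth; higher means more yeast growth rescued from 5-FOA killing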); conditions: S. cerevisiae cbk1-as DSE1-URA3 strain, 5-FOA growth OD615, 2 d; at 50 µM; hits give high values

O=C(O)c1cc2ccccc2oc1=O
inactive: growth inhibition [1] -21.9% | growth inhibition [2] -5.03% | viability increase [3] -0.27% | viability [4] 103% | viability [5] 99.6% | inhibition [6] 1.08% | RAM network inhibition [7] 1.06%

CC(=O)c1cccc(NC2=NCC(C)S2)c1 (centres undefined)
inactive: growth inhibition [1] -9.46% | growth inhibition [2] -13.1% | viability increase [3] -0.51% | viability [4] 106% | viability [5] 93.9% | inhibition [6] 2.77% | RAM network inhibition [7] 2.41%

CC1(C)C(c2ccccc2)=NC(c2cccnc2)=[N+]1[O-]
inactive: growth inhibition [1] -4.62% | growth inhibition [2] -3.12% | viability increase [3] 1.13% | viability [4] 98.7% | viability [5] 89.4% | inhibition [6] -0.02% | RAM network inhibition [7] -0.36%

O=c1cccc2n1CC1CC2CN(C(c2cccc(F)c2)c2sc3ncnn3c2O)C1 (centres undefined)
inactive: growth inhibition [1] -2.99% | growth inhibition [2] -4.42% | viability increase [3] -0.98% | viability [4] 105% | viability [5] 111% | inhibition [6] 2.02% | RAM network inhibition [7] -0.21%

Cc1ccnc(-n2c(C)nc3ccccc3c2=O)c1
inactive: growth inhibition [1] -1.76% | growth inhibition [2] -3.79% | viability increase [3] -2.48% | viability [4] 90.8% | viability [5] 90.7% | inhibition [6] 0.27% | RAM network inhibition [7] -0.81%

COc1ccc(CN2CC3CC(C2)c2cccc(=O)n2C3)cc1OC (centres undefined)
inactive: growth inhibition [1] -11.4% | growth inhibition [2] -6.36% | viability increase [3] -1.47% | viability [4] 93.2% | viability [5] 93.7% | inhibition [6] 2.04% | RAM network inhibition [7] 1.09%

COP(=S)(OC)SCN1C(=O)c2ccccc2C1=O
inactive: growth inhibition [1] 14% | growth inhibition [2] 26.2% | viability increase [3] -4.23% | viability [4] 94.2% | viability [5] 84.9% | inhibition [6] 1.48% | RAM network inhibition [7] 3.76%

COc1cc(CN2CC3CC(C2)c2cccc(=O)n2C3)cc(OC)c1OC (centres undefined)
inactive: growth inhibition [1] -11.8% | growth inhibition [2] -4.6% | viability increase [3] -2.25% | viability [4] 104% | viability [5] 109% | inhibition [6] 2.42% | RAM network inhibition [7] 0.85%

CC(=O)Nc1ccc(OC(=O)N(C)c2ccccc2)cc1
inactive: growth inhibition [1] 1.69% | growth inhibition [2] -3.19% | viability increase [3] 0.24% | viability [4] 105% | viability [5] 100% | inhibition [6] 3.04% | RAM network inhibition [7] 3.59%

COc1cccc(OCC(=O)N2CCN(C)CC2)c1
inactive: growth inhibition [1] 5.64% | growth inhibition [2] 11.5% | viability increase [3] 0.31% | viability [4] 99.8% | viability [5] 102% | inhibition [6] 0.505% | RAM network inhibition [7] 0.31%

Clc1cccc(CN2CCCCC2c2cccnc2)c1 (centres undefined)
inactive: growth inhibition [1] -8.37% | growth inhibition [2] -2.08% | viability increase [3] 0.65% | viability [4] 81.9% | viability [5] 85.3% | inhibition [6] 1.16% | RAM network inhibition [7] -0.74%

c1cncc(C2CCCCN2Cc2ccc3c(c2)OCO3)c1 (centres undefined)
inactive: growth inhibition [1] -6.18% | growth inhibition [2] -13% | viability increase [3] -0.84% | viability [4] 95.2% | viability [5] 94.3% | inhibition [6] 2.12% | RAM network inhibition [7] 4.3%

Cn1c(O)c(C=NCCc2c[nH]c3ccccc23)c(=O)n(C)c1=O
inactive: growth inhibition [1] -0.425% | growth inhibition [2] -3.75% | viability increase [3] -2.67% | viability [4] 101% | viability [5] 91.4% | inhibition [6] 1.54% | RAM network inhibition [7] -0.15%

Cc1ccc(-n2nc(C)c3c2NC(=O)CSC3c2ccc3c(c2)OCO3)cc1 (centres undefined)
inactive: growth inhibition [1] -3.05% | growth inhibition [2] 2.3% | viability increase [3] 0.35% | viability [4] 89.9% | viability [5] 96.3% | inhibition [6] 0.385% | RAM network inhibition [7] 1.16%

COC(=O)c1ccc(CN2CCN(Cc3ccccc3)CC2)cc1
inactive: growth inhibition [1] -18.9% | growth inhibition [2] -15.9% | viability increase [3] -1.15% | viability [4] 94.5% | viability [5] 90.8% | inhibition [6] 1.31% | RAM network inhibition [7] 1.37%

O=c1c2ccccc2nc(-c2cccs2)n1-c1cnccn1
inactive: growth inhibition [1] -10.5% | growth inhibition [2] -2.03% | viability increase [3] -1.4% | viability [4] 99.7% | viability [5] 96.3% | inhibition [6] 2.33% | RAM network inhibition [7] 2.35%

O=C(CN1CC(c2ccccc2)CC1=O)Nc1ccccc1 (centres undefined)
inactive: growth inhibition [1] -20.4% | growth inhibition [2] -12.7% | viability increase [3] -1.8% | viability [4] 106% | viability [5] 95.4% | inhibition [6] 1.06% | RAM network inhibition [7] 4.01%

O=c1c2ccccc2nc(-c2ccco2)n1-c1ccncc1
inactive: growth inhibition [1] -1.4% | growth inhibition [2] 3.59% | viability increase [3] 0.16% | viability [4] 91.8% | viability [5] 97.2% | inhibition [6] 0.635% | RAM network inhibition [7] -0.06%

CN(C)C(=O)Oc1ccc(C(=O)c2ccccc2)cc1
inactive: growth inhibition [1] -2.66% | growth inhibition [2] 5.16% | viability increase [3] 1.59% | viability [4] 101% | viability [5] 95.1% | inhibition [6] 0.43% | RAM network inhibition [7] 0.92%

O=C(CN1CC(c2ccccc2)CC1=O)NCc1ccc(F)cc1 (centres undefined)
inactive: growth inhibition [1] -10.3% | growth inhibition [2] 12.3% | viability increase [3] 0.06% | viability [4] 103% | viability [5] 103% | inhibition [6] 2.63% | RAM network inhibition [7] -0.21%

C=Cn1ccnc1P(=S)(c1cc(N(CC)CC)ns1)c1nccn1C=C
inactive: growth inhibition [1] -0.585% | growth inhibition [2] 21.8% | viability increase [3] -0.61% | viability [4] 92.1% | viability [5] 90.5% | inhibition [6] 1.49% | RAM network inhibition [7] 2.27%

CC12CN3CC(C)(CN(C1)C3c1cccnc1)C2=O (centres undefined)
inactive: growth inhibition [1] -9.24% | growth inhibition [2] 7.5% | viability increase [3] -0.3% | viability [4] 103% | viability [5] 100% | inhibition [6] 1.14% | RAM network inhibition [7] 9%

CC12CNCC(C)(CNC1)C2O (centres undefined)
inactive: growth inhibition [1] 7.96% | growth inhibition [2] -2.77% | viability increase [3] -0.15% | viability [4] 97.5% | viability [5] 99.8% | inhibition [6] 1.12% | RAM network inhibition [7] 2.1%

CCCOC(=O)COc1cc(C)cc2oc(=O)c3c(c12)CCC3
inactive: growth inhibition [1] -10.1% | growth inhibition [2] -13.8% | viability increase [3] 1.68% | viability [4] 88% | viability [5] 86.1% | inhibition [6] 1.03% | RAM network inhibition [7] 4.39%

CN(C)C(=O)Oc1ccc(-c2nnco2)cc1
inactive: growth inhibition [1] 0.38% | growth inhibition [2] -1.25% | viability increase [3] 1.79% | viability [4] 104% | viability [5] 99.7% | inhibition [6] 1.48% | RAM network inhibition [7] 0.73%

COc1ccc(CC2C(=O)NC(=O)N(c3ccccc3)C2=O)c(OC)c1 (centres undefined)
inactive: growth inhibition [1] -13.5% | growth inhibition [2] 0.545% | viability increase [3] -1.2% | viability [4] 89.6% | viability [5] 96.9% | inhibition [6] -0.495% | RAM network inhibition [7] 0.67%

O=C(NC1(C(F)(F)F)Oc2ccccc2O1)N1CCC2(CC1)OCCO2
inactive: growth inhibition [1] -4.29% | growth inhibition [2] 1.45% | viability increase [3] -5.11% | viability [4] 51.5% | viability [5] 79.8% | inhibition [6] 0.465% | RAM network inhibition [7] 0.45%

O=C1CC(=O)N(c2ccc(Cl)cc2Cl)C(=O)N1
inactive: growth inhibition [1] -10.7% | growth inhibition [2] 11.2% | viability increase [3] 0.06% | viability [4] 93.2% | viability [5] 91.2% | inhibition [6] 0.19% | RAM network inhibition [7] 1.94%

C=Cn1ccnc1P(=S)(c1c(C)nn(-c2ccccc2)c1C)c1nccn1C=C
inactive: growth inhibition [1] 0.15% | growth inhibition [2] 13.2% | viability increase [3] -2.8% | viability [4] 93.8% | viability [5] 90.2% | inhibition [6] 1.75% | RAM network inhibition [7] 5.43%

CCOC(=O)c1c(C)n(Cc2ccco2)c2ccc(OC)cc12
inactive: growth inhibition [1] 3.7% | growth inhibition [2] 0.26% | viability increase [3] -4.85% | viability [4] 84.4% | viability [5] 85.8% | inhibition [6] 0.59% | RAM network inhibition [7] 3.6%

Nc1ccc(S(=O)(=O)N2CCCCC2c2cccnc2)cc1 (centres undefined)
inactive: growth inhibition [1] -3.15% | growth inhibition [2] 0.935% | viability increase [3] -0.96% | viability [4] 103% | viability [5] 104% | inhibition [6] 0.625% | RAM network inhibition [7] -0.2%

CCOC(=O)c1c(C)n(Cc2ccccc2)c2ccc(OCC(O)Cn3nc(C)nc3C)cc12 (centres undefined)
inactive: growth inhibition [1] -0.525% | growth inhibition [2] 19.9% | viability increase [3] -0.16% | viability [4] 82.7% | viability [5] 88.3% | inhibition [6] -0.42% | RAM network inhibition [7] 0.63%

Cn1c(O)c(C(=NCCN2CCCCC2)c2ccccc2Cl)c(=O)n(C)c1=O
inactive: growth inhibition [1] -15% | growth inhibition [2] -13.6% | viability increase [3] -0.81% | viability [4] 87.3% | viability [5] 93.8% | inhibition [6] -0.185% | RAM network inhibition [7] 0.48%

CCOC(=O)c1c(C)c(P(=S)(N2CCOCC2)N2CCOCC2)n(C)c1C
inactive: growth inhibition [1] -22.4% | growth inhibition [2] -3.18% | viability increase [3] -3.92% | viability [4] 89.1% | viability [5] 87.1% | inhibition [6] 2.06% | RAM network inhibition [7] 2.36%

CCCCCCOc1ccc(CN2CCN(CCO)CC2)cc1
inactive: growth inhibition [1] -16.7% | growth inhibition [2] 2.46% | viability increase [3] -6.03% | viability [4] 60.7% | viability [5] 75.5% | inhibition [6] 2% | RAM network inhibition [7] -1.21%

COC(=O)C(O)(c1ccc(N(C)S(=O)(=O)c2ccccc2)cc1)C(F)(F)F (centres undefined)
inactive: growth inhibition [1] -3.52% | growth inhibition [2] 2.86% | viability increase [3] 1.65% | viability [4] 98.8% | viability [5] 108% | inhibition [6] 1.2% | RAM network inhibition [7] 0.9%

CC(C)NS(=O)(=O)c1ccc(OCC(=O)N2CCN(C)CC2)cc1
inactive: growth inhibition [1] -11.8% | growth inhibition [2] -2.15% | viability increase [3] -0.3% | viability [4] 96.3% | viability [5] 102% | inhibition [6] 1.13% | RAM network inhibition [7] 3.6%
